# Results reported in ChEMBL document CHEMBL1629511, “Naphthylchalcones induce apoptosis and caspase activation in a leukemia cell line: The relationship between mitochondrial damage, oxidative stress, and cell death” (Bioorg Med Chem, 2010).
# The source made the active and inactive calls. The rule behind the calls is not given here.
# Tests used:
# L1210 [1] = assay: Induction of apoptosis in mouse L1210 cells assessed as decrease in mitochondrial membrane potential at IC50 concentration after 4 hrs using JC-1 staining by spectrofluorimetric analysis; format: functional, cell-based
# Outline: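 L1210 cells at 5 × 10⁵/well were treated for 4 h, then stained with JC-1 (10 µg/ml) for 20 min at 37 °C, washed and resuspended in PBS. Fluorescence was read with excitation at 488 nm and emission at 590/527 nm. The red/green ratio is expressed relative to control (100%).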
# L1210 [2] = assay: Induction of apoptosis in mouse L1210 cells assessed as increase in GSH level at IC50 concentration measured after 24 hrs; format: functional, cell-based
# Outline: (§1)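 Homogenates came from 3 × 10⁶ L1210 cells after 24 h treatment (phosphate/NaCl/Triton lysis, sonication, 10,000 rpm spin). Total glutathione was measured by the glutathione reductase recycling method (50 µg protein, 75 µM DTNB, 120 µM NADPH, 4 U/ml GR) at 405 nm against a GSH standard. GSSG = (TG − GSH)/2. Values were protein-normalized and given as % of control.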
# CCRF-CEM [3] = assay: Cytotoxicity against human CEM cells after 72 hrs by MTT assay; format: functional, cell-based
# L1210 [4] = assay: Cytotoxicity against mouse L1210 cells after 48 hrs by MTT assay; format: functional, cell-based; conditions: L1210, 48 h
# Outline: (§2)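 MTT assay on L1210 or CEM cells grown in DMEM with 10% heat-inactivated FBS. Cells were seeded at 1 × 10⁵/well for 24 h or 5 × 10⁴/well for 48 h, in triplicate, with 1–100 µM compound (DMSO ≤1%). MTT was added for 2 h at 37 °C, formazan dissolved in DMSO, and A540 read. IC50 came from a Hill concentration–response fit.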
# L1210 [5] = assay: Induction of apoptosis in mouse L1210 cells assessed as increase in glutathione S-transferase activity at IC50 concentration measured after 24 hrs; format: functional, cell-based
# Outline: (§3)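 Homogenates came from 6 × 10⁶ L1210 cells after 24 h treatment. GPx was measured with 150 µg protein as NADPH loss at 340 nm. Catalase followed Aebi with 60 µg protein. GST was measured as the GSH–CDNB conjugate at 340 nm. Activities were protein-normalized and given as % of control.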
# CCRF-CEM [6] = assay: Cytotoxicity against human CEM cells after 24 hrs by MTT assay; format: functional, cell-based; outline: as §2
# L1210 [7] = assay: Cytotoxicity against mouse L1210 cells after 24 hrs by MTT assay in presence of superoxide dismutase; format: functional, cell-based; conditions: L1210, 24 h
# Outline: (§4)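 L1210 cells at 1 × 10⁵/well were exposed for 24 h to 1–100 µM compound together with catalase 5000 U/ml, SOD 250 U/ml or Trolox 200 µM. Additive-only controls were run in parallel. Viability was read by MTT (2 h, formazan in DMSO, A540) in triplicate.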
# L1210 [8] = assay: Induction of apoptosis in mouse L1210 cells assessed as DNA fragmentation at IC50 concentration after 24 hrs by agarose gel electrophoresis analysis; format: functional, cell-based
# Outline: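 3 × 10⁶ L1210 cells were treated for 24 h, washed with cold PBS, then lysed in EDTA/Tris pH 8.0/NP-40/proteinase K buffer at 50 °C for 2 h. DNA was ethanol-precipitated, washed, treated with RNase A at 37 °C for 1 h and resolved by agarose gel electrophoresis beside a size standard.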
# L1210 [9] = assay: Induction of lipid peroxidation in mouse L1210 cells at IC50 concentration after 24 hrs by TBARS method; format: functional, cell-based
# Outline: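 Homogenates came from 4 × 10⁶ L1210 cells after 24 h treatment. 400 µg protein was mixed with 60 mM Tris–HCl pH 7.4, 0.1 mM DPTA, TCA and 0.73% TBA, boiled 2 h, cooled and centrifuged. A535 was converted to nmol TBARS per µg protein using the MDA extinction coefficient.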
# L1210 [10] = assay: Cytotoxicity against mouse L1210 cells after 24 hrs by MTT assay in presence of Trolox; format: functional, cell-based; conditions: L1210, 24 h; outline: as §4
# L1210 [11] = assay: Induction of apoptosis in mouse L1210 cells assessed as increase in caspase 3 activity at IC50 concentration after 2 to 4 hrs; format: functional, cell-based
# Outline: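 3 × 10⁶ L1210 cells were treated for 2 or 4 h at 37 °C, then lysed in HEPES pH 7.4 buffer with protease inhibitors, CHAPS and DTT. Extract (50 µg protein) was incubated with 10 µM Ac-DEVD-AMC for 2 h at 37 °C. AMC fluorescence was read at ex 380/em 465 nm, blank-subtracted, and expressed per hour per µg protein (Lowry).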
# L1210 [12] = assay: Cytotoxicity against mouse L1210 cells after 24 hrs by MTT assay in presence of catalase; format: functional, cell-based; conditions: L1210, 24 h; outline: as §4
# L1210 [13] = assay: Cytotoxicity against mouse L1210 cells after 24 hrs by MTT assay; format: functional, cell-based; conditions: L1210, 24 h; outline: as §2
# L1210 [14] = assay: Induction of apoptosis in mouse L1210 cells assessed as increase in GSSG level at IC50 concentration measured after 24 hrs; format: functional, cell-based; outline: as §1
# L1210 [15] = assay: Induction of apoptosis in mouse L1210 cells assessed as increase in glutathione reductase activity at IC50 concentration measured after 24 hrs; format: functional, cell-based
# L1210 [16] = assay: Induction of apoptosis in mouse L1210 cells assessed as decrease in intracellular ATP concentration at IC50 concentration measured up to 24 hrs; format: functional, cell-based
# Outline: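 Intracellular ATP: 1 × 10⁶ L1210 cells were treated for up to 24 h. Extracts were made in 1.25% trichloroacetic acid, kept on ice 30 min, neutralized with 1 M Tris–acetate pH 7.5 and centrifuged. Luciferin–luciferase bioluminescence was read and normalized to the cell death percentage over the incubation.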
# L1210 [17] = assay: Induction of apoptosis in mouse L1210 cells assessed as increase in total glutathione level at IC50 concentration measured after 24 hrs; format: functional, cell-based; outline: as §1
# L1210 [18] = assay: Induction of apoptosis in mouse L1210 cells assessed as increase in glutathione peroxidase activity at IC50 concentration measured after 24 hrs; format: functional, cell-based; outline: as §3
# L1210 [19] = assay: Induction of apoptosis in mouse L1210 cells assessed as increase in catalase activity at IC50 concentration measured after 24 hrs; format: functional, cell-based; outline: as §3
# L1210 [20] = assay: Induction of ROS production in mouse L1210 cells at IC50 concentration after 4 hrs
# L1210 [21] = assay: Cytotoxicity against mouse L1210 cells after 72 hrs by MTT assay; format: functional, cell-based; conditions: L1210, 72 h
# CCRF-CEM [22] = assay: Cytotoxicity against human CEM cells after 48 hrs by MTT assay; format: functional, cell-based; outline: as §2
SMILES,Activity (L1210 [1]),Activity (L1210 [2]),IC50 (CCRF-CEM [3]) [µM],IC50 (L1210 [4]) [µM],Activity (L1210 [5]),IC50 (CCRF-CEM [6]) [µM],IC50 (L1210 [7]) [µM],Activity (L1210 [8]),Activity (L1210 [9]),IC50 (L1210 [10]) [µM],Activity (L1210 [11]),IC50 (L1210 [12]) [µM],IC50 (L1210 [13]) [µM],Activity (L1210 [14]),Activity (L1210 [15]),Activity (L1210 [16]),Activity (L1210 [17]),Activity (L1210 [18]),Activity (L1210 [19]),Activity (L1210 [20]),also measured
O=C(/C=C/c1cccc(Cl)c1)c1ccc2ccccc2c1,Active,inactive,6,23,Active,11,30,Active,Active,34,Active,51,38,Active,Active,Active,Active,Active,inactive,Active,IC50 (L1210 [21]): 10 µM; IC50 (CCRF-CEM [22]): 12 µM
O=C(/C=C/c1ccccc1)c1ccc2ccccc2c1,inactive,Active,5,20,Active,12,31,Active,Active,39,Active,58,37,Active,Active,Active,Active,Active,inactive,Active,IC50 (L1210 [21]): 17 µM; IC50 (CCRF-CEM [22]): 14 µM
O=C(/C=C/c1cccc([N+](=O)[O-])c1)c1ccc2ccccc2c1,Active,inactive,4,13,Active,11,20,Active,Active,20,Active,45,24,Active,Active,Active,Active,Active,inactive,Active,IC50 (L1210 [21]): 14 µM; IC50 (CCRF-CEM [22]): 11 µM
